Experimental data published in the M2OR odorant receptor database.

Experiments:
Conditions in all cases: stereoisomer not certain
[1] = target: OR10H3 (Homo sapiens) (UniProt O60404)
In short: (§1)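 Each receptor–molecule pair is labelled responsive or non-responsive (inactive) according to whether the original authors judged the measured signal statistically different from baseline. The data were taken from the main text and supplementary material of published papers and checked for typos and inconsistencies. Assay methods differed by source, with transient luciferase assays in mammalian cell lines being common.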

[2] = target: OR10H4 (Homo sapiens) (UniProt Q8NGA5)
OR10H4 (Homo sapiens), sequence (Q8NGA5 whole entry): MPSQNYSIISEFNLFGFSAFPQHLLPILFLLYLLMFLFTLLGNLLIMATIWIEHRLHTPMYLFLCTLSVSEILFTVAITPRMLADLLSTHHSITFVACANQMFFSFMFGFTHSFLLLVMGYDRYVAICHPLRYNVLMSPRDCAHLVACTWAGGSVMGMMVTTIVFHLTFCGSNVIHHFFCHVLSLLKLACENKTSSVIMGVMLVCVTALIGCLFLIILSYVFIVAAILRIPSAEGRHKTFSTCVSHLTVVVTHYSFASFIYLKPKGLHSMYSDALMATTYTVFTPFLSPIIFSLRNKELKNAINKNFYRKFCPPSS
In short: as §1

[3] = target: OR10H5 (Homo sapiens) (UniProt Q8NGA6)
OR10H5 (Homo sapiens), sequence (Q8NGA6 whole entry): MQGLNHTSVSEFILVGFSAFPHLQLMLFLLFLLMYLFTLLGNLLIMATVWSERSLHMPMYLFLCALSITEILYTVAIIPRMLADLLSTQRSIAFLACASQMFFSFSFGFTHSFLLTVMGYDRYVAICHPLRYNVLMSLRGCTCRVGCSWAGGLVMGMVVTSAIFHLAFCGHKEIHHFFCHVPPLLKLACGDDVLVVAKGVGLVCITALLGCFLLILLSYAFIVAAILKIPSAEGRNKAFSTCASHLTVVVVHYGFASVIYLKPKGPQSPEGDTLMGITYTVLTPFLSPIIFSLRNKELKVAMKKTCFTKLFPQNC
In short: as §1

[4] = target: OR10J1 (Homo sapiens) (UniProt P30954)
OR10J1 (Homo sapiens), sequence (P30954 whole entry): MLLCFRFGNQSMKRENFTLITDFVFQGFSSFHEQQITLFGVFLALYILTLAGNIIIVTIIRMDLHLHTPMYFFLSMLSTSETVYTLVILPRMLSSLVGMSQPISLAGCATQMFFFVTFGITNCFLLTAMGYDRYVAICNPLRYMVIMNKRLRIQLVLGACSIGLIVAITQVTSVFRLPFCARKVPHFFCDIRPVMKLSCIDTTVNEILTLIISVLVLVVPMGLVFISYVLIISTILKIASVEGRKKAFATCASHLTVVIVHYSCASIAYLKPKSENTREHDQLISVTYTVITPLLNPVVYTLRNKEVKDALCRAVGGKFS
In short: as §1

[5] = target: OR10J3 (Homo sapiens) (UniProt Q5JRS4)
OR10J3 (Homo sapiens), sequence (Q5JRS4 whole entry): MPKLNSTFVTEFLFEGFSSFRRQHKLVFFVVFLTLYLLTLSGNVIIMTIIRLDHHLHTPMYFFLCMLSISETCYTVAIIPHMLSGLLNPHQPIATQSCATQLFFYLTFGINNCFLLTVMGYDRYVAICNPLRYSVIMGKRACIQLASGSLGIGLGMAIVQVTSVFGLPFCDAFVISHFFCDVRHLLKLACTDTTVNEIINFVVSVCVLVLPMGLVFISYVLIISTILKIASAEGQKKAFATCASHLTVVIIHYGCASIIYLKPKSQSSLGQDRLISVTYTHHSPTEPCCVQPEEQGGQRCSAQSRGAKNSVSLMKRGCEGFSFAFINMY
In short: as §1

[6] = target: OR10K1 (Homo sapiens) (UniProt Q8NGX5)
OR10K1 (Homo sapiens), sequence (Q8NGX5 whole entry): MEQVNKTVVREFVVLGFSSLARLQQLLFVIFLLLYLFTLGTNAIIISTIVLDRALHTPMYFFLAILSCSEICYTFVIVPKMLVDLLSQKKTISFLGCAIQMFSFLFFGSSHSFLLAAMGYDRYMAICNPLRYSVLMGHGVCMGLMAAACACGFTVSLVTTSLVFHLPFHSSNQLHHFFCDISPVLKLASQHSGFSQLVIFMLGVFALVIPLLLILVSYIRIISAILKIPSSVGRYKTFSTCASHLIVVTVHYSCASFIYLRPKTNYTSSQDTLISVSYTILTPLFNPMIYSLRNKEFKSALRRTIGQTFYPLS
In short: as §1

[7] = target: OR10P1 (Homo sapiens) (UniProt Q8NGE3)
OR10P1 (Homo sapiens), sequence (Q8NGE3 whole entry): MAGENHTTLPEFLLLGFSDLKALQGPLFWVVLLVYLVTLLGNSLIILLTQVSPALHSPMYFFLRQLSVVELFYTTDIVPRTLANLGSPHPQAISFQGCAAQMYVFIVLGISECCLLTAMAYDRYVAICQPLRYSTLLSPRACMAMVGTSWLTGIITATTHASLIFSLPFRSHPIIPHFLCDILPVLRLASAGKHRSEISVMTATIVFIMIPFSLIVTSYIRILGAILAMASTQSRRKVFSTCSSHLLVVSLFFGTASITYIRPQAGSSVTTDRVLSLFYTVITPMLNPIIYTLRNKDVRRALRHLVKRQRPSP
In short: as §1

[8] = target: OR10J4 (Homo sapiens) (UniProt P0C629)
OR10J4 (Homo sapiens), sequence (P0C629 whole entry F198I): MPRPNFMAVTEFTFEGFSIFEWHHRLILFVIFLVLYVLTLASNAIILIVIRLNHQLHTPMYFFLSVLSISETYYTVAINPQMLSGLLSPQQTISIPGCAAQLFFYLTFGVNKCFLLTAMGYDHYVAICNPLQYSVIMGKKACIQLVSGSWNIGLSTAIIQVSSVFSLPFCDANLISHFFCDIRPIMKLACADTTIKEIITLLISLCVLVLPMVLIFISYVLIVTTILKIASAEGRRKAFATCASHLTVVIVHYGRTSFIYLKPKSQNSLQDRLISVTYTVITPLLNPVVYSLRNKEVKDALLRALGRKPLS
In short: as §1

[9] = target: OR10K2 (Homo sapiens) (UniProt Q6IF99)
OR10K2 (Homo sapiens), sequence (Q6IF99 whole entry): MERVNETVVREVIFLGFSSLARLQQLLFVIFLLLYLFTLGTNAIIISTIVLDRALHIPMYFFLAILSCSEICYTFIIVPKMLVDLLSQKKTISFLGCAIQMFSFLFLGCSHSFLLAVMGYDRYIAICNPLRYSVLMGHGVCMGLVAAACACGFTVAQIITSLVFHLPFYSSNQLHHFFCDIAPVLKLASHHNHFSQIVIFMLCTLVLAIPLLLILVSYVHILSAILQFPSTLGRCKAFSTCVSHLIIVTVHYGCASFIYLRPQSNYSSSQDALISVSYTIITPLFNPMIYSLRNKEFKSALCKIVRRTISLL
In short: as §1

Measured: odorant receptor agonist call

OR10H3 (Homo sapiens), sequence (O60404 whole entry): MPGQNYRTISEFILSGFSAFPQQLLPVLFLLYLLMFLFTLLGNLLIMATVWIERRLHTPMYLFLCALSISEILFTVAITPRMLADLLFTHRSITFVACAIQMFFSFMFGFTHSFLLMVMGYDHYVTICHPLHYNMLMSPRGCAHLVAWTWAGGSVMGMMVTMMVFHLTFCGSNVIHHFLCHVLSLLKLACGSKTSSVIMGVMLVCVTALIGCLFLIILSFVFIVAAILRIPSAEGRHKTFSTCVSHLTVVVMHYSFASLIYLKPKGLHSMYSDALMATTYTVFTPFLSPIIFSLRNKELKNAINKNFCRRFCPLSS

C=CCOC(=O)Cc1ccccc1
not listed: [8] | [9]
inactive: all other assays above

Cc1c([N+](=O)[O-])c(C)c([N+](=O)[O-])c(C(C)(C)C)c1[N+](=O)[O-]
not listed: [4]
inactive: all other assays above
